Source: ChEMBL document CHEMBL1121761, “Antihypertensive pyrrolo[1,2-c]quinazolines and pyrrolo[1,2-c]quinazolinones” (1981)

What was measured:
Format in all cases: functional, Artery
Rattus norvegicus [1] = experiment: Change in systolic blood pressure after 50 mg/kg oral administration in spontaneous hypertensive rats after 24 hr
Outline: (§1)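 Male spontaneously hypertensive rats, four per dose, received oral doses suspended in 30% PEG 200, 10% PEG 400, 10% EtOH and 50% pH 7.50 phosphate buffer at 0.5 mL/100 g. A first dose of 100 mg/kg was followed by a second dose of 50 mg/kg. Tail-cuff systolic pressure was read before dosing and 2, 4 and 24 h after each dose. Postdose readings were compared with predose readings by paired Student's t test.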

Rattus norvegicus [2] = experiment: Change in systolic blood pressure after 50 mg/kg oral administration in spontaneous hypertensive rats after 2 hr; outline: as §1
Rattus norvegicus [3] = experiment: Change in systolic blood pressure after 100 mg/kg oral administration in spontaneous hypertensive rats after 4 hr; outline: as §1
Rattus norvegicus [4] = experiment: Change in systolic blood pressure after 100 mg/kg oral administration in spontaneous hypertensive rats after 24 hr; outline: as §1
Rattus norvegicus [5] = experiment: Change in systolic blood pressure after 50 mg/kg oral administration in spontaneous hypertensive rats after 4 hr; outline: as §1
Rattus norvegicus [6] = experiment: Change in systolic blood pressure after 100 mg/kg oral administration in spontaneous hypertensive rats after 2 hr; outline: as §1
Rattus norvegicus [7] = experiment: Change in systolic blood pressure after 25 mg/kg oral administration in spontaneous hypertensive rats after 24 hr
Outline: (§2)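 Reference agents were given orally to male SHR, four per dose, as a suspension in PEG 200/PEG 400/EtOH/pH 7.50 phosphate buffer vehicle at 0.5 mL/100 g. Systolic pressure was measured by tail cuff before dosing and at 2, 4 and 24 h after each dose. Predose and postdose levels were compared by paired Student's t test.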

Rattus norvegicus [8] = experiment: Change in systolic blood pressure after 25 mg/kg oral administration in spontaneous hypertensive rats after 2 hr; outline: as §2
Rattus norvegicus [9] = experiment: Change in systolic blood pressure after 25 mg/kg oral administration in spontaneous hypertensive rats after 4 hr; outline: as §2
Rattus norvegicus [10] = experiment: Change in systolic blood pressure after 12.5 mg/kg oral administration in spontaneous hypertensive rats after 24 hr; outline: as §2
Rattus norvegicus [11] = experiment: Change in systolic blood pressure after 12.5 mg/kg oral administration in spontaneous hypertensive rats after 2 hr; outline: as §2
Rattus norvegicus [12] = experiment: Change in systolic blood pressure after 12.5 mg/kg oral administration in spontaneous hypertensive rats after 4 hr; outline: as §2
Rattus norvegicus [13] = experiment: Change in systolic blood pressure after 33 mg/kg oral administration in spontaneous hypertensive rats after 24 hr; outline: as §2
Rattus norvegicus [14] = experiment: Change in systolic blood pressure after 33 mg/kg oral administration in spontaneous hypertensive rats after 2 hr; outline: as §2
Rattus norvegicus [15] = experiment: Change in systolic blood pressure after 33 mg/kg oral administration in spontaneous hypertensive rats after 4 hr; outline: as §2

| Compound | Delta blood pressure (Rattus norvegicus [1]) | Delta blood pressure (Rattus norvegicus [2]) | Delta blood pressure (Rattus norvegicus [3]) | Delta blood pressure (Rattus norvegicus [4]) | Delta blood pressure (Rattus norvegicus [5]) | Delta blood pressure (Rattus norvegicus [6]) | other results |
| --- | --- | --- | --- | --- | --- | --- | --- |
| Cc1cc2c3ccccc3nc(O)n2c1 | 35 | 46 | 39 | 11 |  |  |  |
| CCOC(=O)c1cc2n(c1)CN(CCC#N)c1ccccc1-2 |  | 33 | 11.3 | 1.2 | 38 | 13.8 |  |
| CCOC(=O)c1cc2c3cc(Cl)ccc3ncn2c1 | 7.5 | 13.8 | 16.3 | 5 | 31.3 | 17.5 |  |
| CCOC(=O)c1cc2c3cc(C#N)ccc3ncn2c1 | 6.6 | 21.6 | 20 | 20 | 33 | 11.6 |  |
| CCOC(=O)c1cc2n(c1)CN(C(=O)OCC)c1ccccc1-2 | 23.7 | 18.7 | 11.2 | 20 | 42.5 | 6.2 |  |
| CCOC(=O)c1cc2c3ccccc3n(CCC#N)c(=O)n2c1 | 59 |  | 2 | 45 | 19 |  |  |
| CCOC(=O)c1cc2n(c1)CN(C)c1ccccc1-2 | 6.5 |  |  | 31 | 26 | 29 |  |
| COc1ccc2c(c1)nc(O)n1cc(C)cc21 | 12 | 28 | 9 | 15 | 31 | 6 |  |
| CC#Cc1c(C)cc2c3ccccc3nc(O)n12.Cl | 42 |  | 27 | 20.5 | 30 |  |  |
| COc1cc2nc(N3CCN(C(=O)c4ccco4)CC3)nc(N)c2cc1OC [PRAZOSIN] |  |  |  |  |  |  | Delta blood pressure (Rattus norvegicus [7]): 41.2; Delta blood pressure (Rattus norvegicus [8]): 56.2; Delta blood pressure (Rattus norvegicus [9]): 76.2; Delta blood pressure (Rattus norvegicus [10]): 13.7; Delta blood pressure (Rattus norvegicus [11]): 40; Delta blood pressure (Rattus norvegicus [12]): 48.2 |
| CC(C)NCC(O)COc1cccc2ccccc12 (configuration not stated) [PROPRANOLOL] |  |  | 45 | 32.5 |  | 18.7 | Delta blood pressure (Rattus norvegicus [13]): 51.2; Delta blood pressure (Rattus norvegicus [14]): 27.5; Delta blood pressure (Rattus norvegicus [15]): 28.7 |
